ChEMBL document CHEMBL1137378, “Antibacterial agent discovery using thymidylate synthase biolibrary screening” (J Med Chem, 2006)
Values after ≈ are worked out from the molar mass of the structure shown.

How the values were obtained:
Enterococcus faecalis = assay: Antibacterial activity against Enterococcus faecalis ATCCC29212; format: functional
Procedure, shortened: (§1)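 Wild-type strain panel (18 Gram-positive and Gram-negative strains). Bacteria grown in Mueller-Hinton broth at 37 °C for 24 h. Exponentially growing cultures diluted in sterile liquid medium to a final inoculum of about 1 × 10⁴ CFU/mL, then exposed to increasing compound concentrations. MIC taken as the lowest concentration with no evident bacterial growth.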

Escherichia coli [1] = assay: Antibacterial activity against Escherichia coli 256; format: functional; procedure, shortened: as §1
Escherichia coli [2] = assay: Antibacterial activity against Escherichia coli 292; format: functional; procedure, shortened: as §1
Vero [3] = assay: Cytotoxicity against Vero cells measured as percent of cell growth at 25 mg/L relative to control by MTT assay; format: functional, Chlorocebus sabaeus
Procedure, shortened: (§2)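 VERO cells grown in MEM with 5% heat-inactivated (56 °C, 30 min) FCS, penicillin, streptomycin and L-glutamine. Cultures were watched for 2 days and live cells counted. Cells were then exposed to increasing compound concentrations; wells with cells only served as control. After 24 h, mitochondrial dehydrogenase activity was read by MTT. Trypan blue exclusion was also run.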

Vero [4] = assay: Cytotoxicity against Vero cells measured as percent of cell growth at 12.05 mg/L relative to control by MTT assay; format: functional, Chlorocebus sabaeus; procedure, shortened: as §2
Vero [5] = assay: Cytotoxicity against Vero cells measured as percent of cell growth at 6.25 mg/L relative to control by MTT assay; format: functional, Chlorocebus sabaeus; procedure, shortened: as §2
Vero [6] = assay: Cytotoxicity against Vero cells measured as percent of cell growth at 3.12 mg/L relative to control by MTT assay; format: functional, Chlorocebus sabaeus; procedure, shortened: as §2
Dihydrofolate reductase = target: T1, Dihydrofolate reductase (Homo sapiens, UniProt P00374); assay: Inhibition of human dihydrofolate reductase
T1 sequence (P00374 whole entry): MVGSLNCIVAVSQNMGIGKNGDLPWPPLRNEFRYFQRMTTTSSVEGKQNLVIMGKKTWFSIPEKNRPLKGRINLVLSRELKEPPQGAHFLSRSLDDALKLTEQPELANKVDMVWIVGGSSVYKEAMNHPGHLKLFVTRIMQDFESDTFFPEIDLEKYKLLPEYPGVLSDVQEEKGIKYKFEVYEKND
Procedure, shortened: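 Purified human DHFR assayed spectrophotometrically at 25 °C by the fall in A340 on DHF reduction. Ki from steady-state kinetics.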

Listeria monocytogenes [7] = assay: Antibacterial activity against Listeria monocytogenes 3; format: functional; procedure, shortened: as §1
Listeria monocytogenes [8] = assay: Antibacterial activity against Listeria monocytogenes 4; format: functional; procedure, shortened: as §1
Listeria monocytogenes [9] = assay: Antibacterial activity against Listeria monocytogenes 5; format: functional; procedure, shortened: as §1
Listeria monocytogenes [10] = assay: Antibacterial activity against Listeria monocytogenes 6; format: functional; procedure, shortened: as §1
Listeria monocytogenes [11] = assay: Antibacterial activity against Listeria monocytogenes 7; format: functional; procedure, shortened: as §1
Listeria monocytogenes [12] = assay: Antibacterial activity against Listeria monocytogenes 8; format: functional; procedure, shortened: as §1
Listeria monocytogenes [13] = assay: Antibacterial activity against Listeria monocytogenes ATCC 4428; format: functional; procedure, shortened: as §1
Staphylococcus aureus [14] = assay: Antibacterial activity against Staphylococcus aureus 341; format: functional; procedure, shortened: as §1
Staphylococcus aureus [15] = assay: Antibacterial activity against Staphylococcus aureus 343; format: functional; procedure, shortened: as §1
Staphylococcus aureus [16] = assay: Antibacterial activity against Staphylococcus aureus K28; format: functional; procedure, shortened: as §1
Staphylococcus aureus [17] = assay: Antibacterial activity against Staphylococcus aureus ATCC 29213; format: functional; procedure, shortened: as §1
[18] = tested on: Staphylococcus haemolyticus; assay: Antibacterial activity against Staphylococcus haemolyticus ATCC 2997; format: functional; procedure, shortened: as §1
[19] = tested on: Staphylococcus saprophyticus; assay: Antibacterial activity against Staphylococcus saprophyticus ATCC 15305; format: functional; procedure, shortened: as §1
Citrobacter = assay: Antibacterial activity against Citrobacter 224; format: functional; procedure, shortened: as §1
Streptococcus = assay: Antibacterial activity against Streptococcus 42; format: functional; procedure, shortened: as §1
Vero [20] = assay: Cytotoxicity against Vero cells measured as percent of cell growth at 50 mg/L relative to control by MTT assay; format: functional, Chlorocebus sabaeus; procedure, shortened: as §2
[21] = tested on: Staphylococcus epidermidis; assay: Antibacterial activity against multiresistant Staphylococcus epidermidis 39; format: functional
Procedure, shortened: (§3)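 Clinical multidrug-resistant isolates from hospitalized patients' blood or urine. Bacteria grown in Mueller-Hinton broth at 37 °C for 24 h. Exponential-phase cultures diluted in sterile liquid medium to a final inoculum of about 1 × 10⁴ CFU/mL, then exposed to increasing compound concentrations. Inhibitor stocks in DMSO. MIC (µg/mL) taken as the lowest concentration with no evident bacterial growth.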

[22] = tested on: Staphylococcus epidermidis; assay: Antibacterial activity against multiresistant Staphylococcus epidermidis 42; format: functional
[23] = tested on: Staphylococcus epidermidis; assay: Antibacterial activity against multiresistant Staphylococcus epidermidis 33; format: functional
Vero [24] = assay: Cytotoxicity against Vero cells measured as percent of cell growth at 1.56 mg/L relative to control by MTT assay; format: functional, Chlorocebus sabaeus; procedure, shortened: as §2
[25] = tested on: Staphylococcus epidermidis; assay: Antibacterial activity against multiresistant Staphylococcus epidermidis 45; format: functional; procedure, shortened: as §3
[26] = tested on: Staphylococcus epidermidis; assay: Antibacterial activity against multiresistant Staphylococcus epidermidis […]; format: functional
[27] = tested on: Staphylococcus epidermidis; assay: Antibacterial activity against multiresistant Staphylococcus epidermidis 30; format: functional; procedure, shortened: as §3
[28] = tested on: Staphylococcus epidermidis; assay: Antibacterial activity against multiresistant Staphylococcus epidermidis 32; format: functional; procedure, shortened: as §3
[29] = tested on: Staphylococcus epidermidis; assay: Antibacterial activity against multiresistant Staphylococcus epidermidis 50; format: functional; procedure, shortened: as §3
[30] = tested on: Staphylococcus epidermidis; assay: Antibacterial activity against multiresistant Staphylococcus epidermidis 21; format: functional; procedure, shortened: as §3
[31] = tested on: Staphylococcus epidermidis; assay: Antibacterial activity against multiresistant Staphylococcus epidermidis 48; format: functional; procedure, shortened: as §3
[32] = tested on: Staphylococcus epidermidis; assay: Antibacterial activity against multiresistant Staphylococcus epidermidis 36; format: functional; procedure, shortened: as §3
Staphylococcus aureus [33] = assay: Antibacterial activity against multiresistant Staphylococcus aureus 27; format: functional; procedure, shortened: as §3
Staphylococcus aureus [34] = assay: Antibacterial activity against multiresistant Staphylococcus aureus 15; format: functional; procedure, shortened: as §3
Staphylococcus aureus [35] = assay: Antibacterial activity against multiresistant Staphylococcus aureus 17; format: functional; procedure, shortened: as §3
[36] = tested on: Staphylococcus haemolyticus; assay: Antibacterial activity against multiresistant Staphylococcus haemolyticus 51; format: functional; procedure, shortened: as §3
[37] = tested on: Staphylococcus haemolyticus; assay: Antibacterial activity against multiresistant Staphylococcus haemolyticus 56; format: functional; procedure, shortened: as §3
Enterococcus faecium [38] = assay: Antibacterial activity against multiresistant Enterococcus faecium 52; format: functional; procedure, shortened: as §3
Enterococcus faecium [39] = assay: Antibacterial activity against multiresistant Enterococcus faecium 28; format: functional; procedure, shortened: as §3
Enterococcus faecium [40] = assay: Antibacterial activity against multiresistant Enterococcus faecium 57; format: functional; procedure, shortened: as §3
Enterococcus faecium [41] = assay: Antibacterial activity against multiresistant Enterococcus faecium 6; format: functional; procedure, shortened: as §3
Enterococcus gallinarum [42] = assay: Antibacterial activity against multiresistant Enterococcus gallinarum 37; format: functional; procedure, shortened: as §3
Enterococcus gallinarum [43] = assay: Antibacterial activity against multiresistant Enterococcus gallinarum 64; format: functional; procedure, shortened: as §3
Staphylococcus aureus [44] = assay: Antibacterial activity against multiresistant Staphylococcus aureus 9; format: functional; procedure, shortened: as §3

**Q.** With `O=C1OC(c2ccc(O)c(Cl)c2)(c2ccc(O)c(Cl)c2)c2cccc3cccc1c23` as the molecule, how does the MIC (Enterococcus faecalis) read?
**A.** 10 µg/mL (≈ 22.9 µM)

**Q.** And the MIC (Escherichia coli [1])?
**A.** > 25 µg/mL

**Q.** And the MIC (Escherichia coli [2])?
**A.** > 25 µg/mL

**Q.** And the Activity (Vero [3])?
**A.** 70%

**Q.** And the Activity (Vero [4])?
**A.** 90%

**Q.** And the Activity (Vero [5])?
**A.** 90%

**Q.** And the Activity (Vero [6])?
**A.** 90%

**Q.** And the Ki (Dihydrofolate reductase)?
**A.** 5.2 µM

**Q.** What about the MIC (Listeria monocytogenes [7]) of the same molecule?
**A.** 2.5 µg/mL (≈ 5.72 µM)

**Q.** And the MIC (Listeria monocytogenes [8])?
**A.** 10 µg/mL (≈ 22.9 µM)

**Q.** What about the MIC (Listeria monocytogenes [9]) of the same molecule?
**A.** 5 µg/mL (≈ 11.4 µM)

**Q.** What about the MIC (Listeria monocytogenes [10]) of the same molecule?
**A.** 10 µg/mL (≈ 22.9 µM)

**Q.** And the MIC (Listeria monocytogenes [11])?
**A.** 5 µg/mL (≈ 11.4 µM)

**Q.** What about the MIC (Listeria monocytogenes [12]) of the same molecule?
**A.** 5 µg/mL (≈ 11.4 µM)

**Q.** And the MIC (Listeria monocytogenes [13])?
**A.** 5 µg/mL (≈ 11.4 µM)

**Q.** And the MIC (Staphylococcus aureus [14])?
**A.** 5 µg/mL (≈ 11.4 µM)

**Q.** What about the MIC (Staphylococcus aureus [15]) of the same molecule?
**A.** 5 µg/mL (≈ 11.4 µM)

**Q.** And the MIC (Staphylococcus aureus [16])?
**A.** > 25 µg/mL

**Q.** And the MIC (Staphylococcus aureus [17])?
**A.** 5 µg/mL (≈ 11.4 µM)

**Q.** And the MIC [18]?
**A.** 2.5 µg/mL (≈ 5.72 µM)

**Q.** What about the MIC [19] of the same molecule?
**A.** 2.5 µg/mL (≈ 5.72 µM)

**Q.** What about the MIC (Citrobacter) of the same molecule?
**A.** > 25 µg/mL

**Q.** And the MIC (Streptococcus)?
**A.** 5 µg/mL (≈ 11.4 µM)

**Q.** And the Activity (Vero [20])?
**A.** 58%

**Q.** What about the MIC [21] of the same molecule?
**A.** 2.5 µg/mL (≈ 5.72 µM)

**Q.** What about the MIC [22] of the same molecule?
**A.** 5 µg/mL (≈ 11.4 µM)

**Q.** What about the MIC [23] of the same molecule?
**A.** > 65 µg/mL

**Q.** What about the Activity (Vero [24]) of the same molecule?
**A.** 90%

**Q.** What about the MIC [25] of the same molecule?
**A.** > 65 µg/mL

**Q.** What about the MIC [26] of the same molecule?
**A.** > 65 µg/mL

**Q.** And the MIC [27]?
**A.** > 65 µg/mL

**Q.** And the MIC [28]?
**A.** > 65 µg/mL

**Q.** And the MIC [29]?
**A.** > 65 µg/mL

**Q.** What about the MIC [30] of the same molecule?
**A.** > 65 µg/mL

**Q.** And the MIC [31]?
**A.** > 65 µg/mL

**Q.** And the MIC [32]?
**A.** > 65 µg/mL

**Q.** And the MIC (Staphylococcus aureus [33])?
**A.** > 65 µg/mL

**Q.** What about the MIC (Staphylococcus aureus [34]) of the same molecule?
**A.** > 65 µg/mL

**Q.** And the MIC (Staphylococcus aureus [35])?
**A.** > 65 µg/mL

**Q.** What about the MIC [36] of the same molecule?
**A.** > 65 µg/mL

**Q.** What about the MIC [37] of the same molecule?
**A.** > 65 µg/mL

**Q.** What about the MIC (Enterococcus faecium [38]) of the same molecule?
**A.** > 65 µg/mL

**Q.** What about the MIC (Enterococcus faecium [39]) of the same molecule?
**A.** > 75 µg/mL

**Q.** And the MIC (Enterococcus faecium [40])?
**A.** 10 µg/mL (≈ 22.9 µM)

**Q.** What about the MIC (Enterococcus faecium [41]) of the same molecule?
**A.** 10 µg/mL (≈ 22.9 µM)

**Q.** And the MIC (Enterococcus gallinarum [42])?
**A.** 10 µg/mL (≈ 22.9 µM)

**Q.** And the MIC (Enterococcus gallinarum [43])?
**A.** 2.5 µg/mL (≈ 5.72 µM)

**Q.** And the MIC (Staphylococcus aureus [44])?
**A.** > 65 µg/mL
